Test results published in ChEMBL document CHEMBL4376812 (J Med Chem, 2019).

Legend:
[1] = Protein binding in cynomolgus monkey assessed as unbound fraction; type: ADME, Macaca fascicularis
[2] = Metabolic stability in cynomolgus monkey liver microsomes assessed as half life; type: ADME, Macaca fascicularis, Microsome
How it was run: (§1)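 Liver microsomes from human, rat, mouse, dog, cynomolgus monkey and rabbit were incubated with compound. Stability is reported as half-life (T1/2, min). Values are means of at least three separate experiments.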

[3] = molecular target: Cytochrome P450 2D6 (Homo sapiens, UniProt P10635); test: Inhibition of CYP2D6 (unknown origin); type: ADME
How it was run: (§2)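 Inhibition of CYP1A2, 2C9, 2C19, 2D6 and 3A4, read out as IC50. The highest concentration tested was 40 μM.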

[4] = molecular target: Cytochrome P450 3A4 (Homo sapiens, UniProt P08684); test: Induction of CYP3A4 (unknown origin) by PXR-transactivation assay; type: ADME
How it was run: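 CYP3A4 induction measured by PXR transactivation, read out as EC50. The highest concentration tested was 40 μM.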

[5] = MRT in cynomolgus monkey at 2 mg/kg, iv; type: ADME, organism-based, Macaca fascicularis; details: in vivo
How it was run: (§3)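 Dog and monkey iv PK: 2 mg/kg given by iv administration. Clearance (mL min⁻¹ kg⁻¹), Vss, T1/2 (h) and MRT (h) were derived.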

[6] = Permeability coefficient, Kp across apical to basolateral side in human Caco2 cells; type: ADME, cell-based; details: Caco-2, read-out: permeability
How it was run: (§4)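 Caco-2 monolayer permeability measured in both directions, apical-to-basal and basal-to-apical, reported as Pc in nm/s. An efflux ratio was calculated from the two directions.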

[7] = Permeability coefficient, Kp across basolateral to apical side in human Caco2 cells; type: ADME, cell-based; details: Caco-2, read-out: permeability; how it was run: as §4
[8] = Protein binding in human assessed as unbound fraction; type: ADME
[9] = Cmax in dog at 10 mg/kg, po; type: ADME, organism-based, Canis lupus familiaris; parameters: dose 10 mg/kg, route oral; details: in vivo
How it was run: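 Oral PK: single dose of 10 mg/kg as a solution in ethanol/TPGS/PEG 300 (5:5:90) given to mouse, dog and monkey. Cmax (μM), AUC (μM × h) and bioavailability F (%) were derived, with F taken against the iv arm.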

[10] = Time during which drug concentration exceed invitro IC50 for TYK2 in mouse whole blood assessed as decrease in IFNalpha-induced STAT1 phosphorylation in C57BL/6 mouse at 15 mg/kg, po via gavage bid for 9 days with first dose given prior to first IL23 challenge and twice a day thereafter; type: ADME, organism-based; details: in vivo, 216 h
How it was run: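 Drug levels were measured in the animals of the IL-23 acanthosis study, dosed orally twice daily. The duration was the time, in hours, that levels stayed at or above the in vitro mouse whole blood IC50 for IFNα-induced pSTAT1.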

[11] = Metabolic stability in rat liver microsomes assessed as half life; type: ADME, Microsome; how it was run: as §1
[12] = molecular target: Cytochrome P450 2C9 (Homo sapiens, UniProt P11712); test: Inhibition of CYP2C9 (unknown origin); type: ADME; how it was run: as §2
[13] = Volume of distribution at steady state in dog at 2 mg/kg, iv; type: ADME, organism-based, Canis lupus familiaris; details: in vivo, read-out: Vdss
How it was run: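 Single intravenous dose in 80% PEG 400/20% water. V_ss was taken from the iv plasma PK profile.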

[14] = Clearance in cynomolgus monkey at 2 mg/kg, iv; type: ADME, organism-based, Macaca fascicularis; details: in vivo; how it was run: as §3
[15] = Half life in dog at 2 mg/kg, iv; type: ADME, organism-based, Canis lupus familiaris; details: in vivo; how it was run: as §3

Cytochrome P450 3A4, sequence (P08684 whole entry): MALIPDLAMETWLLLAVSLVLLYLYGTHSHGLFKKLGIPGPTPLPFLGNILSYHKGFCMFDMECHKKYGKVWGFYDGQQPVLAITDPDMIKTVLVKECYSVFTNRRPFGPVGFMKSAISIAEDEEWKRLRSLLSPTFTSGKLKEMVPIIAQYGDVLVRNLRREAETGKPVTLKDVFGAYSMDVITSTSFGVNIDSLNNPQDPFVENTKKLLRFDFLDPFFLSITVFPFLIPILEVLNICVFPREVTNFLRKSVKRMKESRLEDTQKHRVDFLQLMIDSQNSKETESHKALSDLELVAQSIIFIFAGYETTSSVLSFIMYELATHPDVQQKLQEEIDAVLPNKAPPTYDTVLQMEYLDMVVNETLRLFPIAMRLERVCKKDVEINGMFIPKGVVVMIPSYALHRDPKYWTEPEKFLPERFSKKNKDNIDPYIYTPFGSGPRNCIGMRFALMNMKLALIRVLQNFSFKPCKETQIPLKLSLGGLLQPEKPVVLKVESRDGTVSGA
Cytochrome P450 2C9, sequence (P11712 whole entry): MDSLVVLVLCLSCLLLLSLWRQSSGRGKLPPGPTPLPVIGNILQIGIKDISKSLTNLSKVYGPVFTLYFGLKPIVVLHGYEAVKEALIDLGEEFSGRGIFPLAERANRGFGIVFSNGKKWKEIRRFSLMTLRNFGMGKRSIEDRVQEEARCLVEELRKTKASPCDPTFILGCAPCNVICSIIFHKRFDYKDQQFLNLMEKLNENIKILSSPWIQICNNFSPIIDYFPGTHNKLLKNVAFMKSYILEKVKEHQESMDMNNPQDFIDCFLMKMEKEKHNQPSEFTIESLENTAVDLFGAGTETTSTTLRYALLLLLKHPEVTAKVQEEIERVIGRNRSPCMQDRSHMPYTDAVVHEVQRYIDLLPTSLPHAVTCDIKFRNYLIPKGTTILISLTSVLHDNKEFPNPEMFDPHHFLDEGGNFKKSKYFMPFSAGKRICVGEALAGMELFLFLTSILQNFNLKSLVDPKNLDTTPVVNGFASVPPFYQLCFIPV
Cytochrome P450 2D6, sequence (P10635 whole entry): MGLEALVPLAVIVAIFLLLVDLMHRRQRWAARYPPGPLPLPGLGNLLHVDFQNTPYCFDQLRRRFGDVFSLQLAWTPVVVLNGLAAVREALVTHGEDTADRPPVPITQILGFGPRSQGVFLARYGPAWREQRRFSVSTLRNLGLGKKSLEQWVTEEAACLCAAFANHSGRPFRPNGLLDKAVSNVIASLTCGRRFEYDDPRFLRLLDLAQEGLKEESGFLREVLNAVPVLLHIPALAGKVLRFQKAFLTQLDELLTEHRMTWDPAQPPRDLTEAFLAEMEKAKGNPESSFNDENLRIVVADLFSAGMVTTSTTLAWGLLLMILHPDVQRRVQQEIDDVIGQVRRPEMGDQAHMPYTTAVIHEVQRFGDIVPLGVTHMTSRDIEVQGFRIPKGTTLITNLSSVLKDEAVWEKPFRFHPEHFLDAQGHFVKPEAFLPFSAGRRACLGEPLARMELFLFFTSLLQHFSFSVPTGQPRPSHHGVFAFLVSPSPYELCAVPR

fraction unbound [1]: 0.12 | half-life [2]: > 2 h | IC50 [3]: > 40 µM | EC50 [4]: > 40 µM | MRT [5]: 7 h | Papp A→B [6]: 7 ×10⁻⁶ cm/s | Papp B→A [7]: 74 ×10⁻⁶ cm/s | fraction unbound [8]: 0.13 | Cmax [9]: 6.9 µM | T>IC50 [10]: 21 h | half-life [11]: > 2 h | IC50 [12]: > 40 µM | Vd [13]: 2.3 L/kg | clearance [14]: 4.8 mL/min/kg | half-life [15]: 4.6 h
Structure (SMILES): [2H]C([2H])([2H])NC(=O)c1nnc(NC(=O)C2CC2)cc1Nc1cccc(-c2ncn(C)n2)c1OC [DEUCRAVACITINIB]
